# Screening results: PubChem BioAssay, several laboratories
# Only some compounds are listed: those with a hit (about 1.5% of all), similar ones and a draw of the others.
# Runt-CBFb FRET = inhibitors of human RUNX1 Runt domain binding to CBFb. Q01196+Q13951. Cerulean-Runt/Venus-CBFb FRET ratio 530/480, 1 h. AID 1496. inhibition, % at 20 µM. 0.46% of 220,000 active;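 active = inhibition over about 50% at 20 µM in the single-dose screen, limit read from the data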;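 also: 0% = DMSO wells and 100% = excess unlabeled CBFb competitor control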
# Target sequence (Q01196 whole entry, looked up, the tested form may be a part): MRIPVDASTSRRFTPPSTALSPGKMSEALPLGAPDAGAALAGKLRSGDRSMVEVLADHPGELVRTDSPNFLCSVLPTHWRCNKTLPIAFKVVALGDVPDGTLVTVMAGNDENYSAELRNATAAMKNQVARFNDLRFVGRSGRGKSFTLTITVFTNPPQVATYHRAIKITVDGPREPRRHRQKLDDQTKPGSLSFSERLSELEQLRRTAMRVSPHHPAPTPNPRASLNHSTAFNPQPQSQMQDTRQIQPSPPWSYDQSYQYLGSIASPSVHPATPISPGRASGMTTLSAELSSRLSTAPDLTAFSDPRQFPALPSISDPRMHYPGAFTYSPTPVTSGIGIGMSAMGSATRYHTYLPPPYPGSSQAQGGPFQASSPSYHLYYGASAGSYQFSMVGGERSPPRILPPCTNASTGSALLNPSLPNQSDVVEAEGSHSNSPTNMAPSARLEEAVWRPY
# Target sequence (Q13951 whole entry, looked up, the tested form may be a part): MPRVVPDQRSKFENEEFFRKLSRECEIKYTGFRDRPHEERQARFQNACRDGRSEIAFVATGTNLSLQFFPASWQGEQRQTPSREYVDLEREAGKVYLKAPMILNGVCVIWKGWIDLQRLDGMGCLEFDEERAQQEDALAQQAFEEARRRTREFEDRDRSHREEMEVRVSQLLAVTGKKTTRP
#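 test system = Cerulean-tagged RUNX1 Runt domain (FRET donor) fusion protein | reagent = Venus-CBFb binding partner, 100 nM | incubation = protein complex preformed 1 h, compound exposure 1 h, room temperature, dark | detection = FRET fluorescence | read-out basis = loss of energy transfer signal | controls = 5 µM unlabeled CBFb as full-inhibition high control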
# Hck Nef HTS = blocks Nef-activated human Hck kinase; 0.68% of 220,000 active; AID 463187; P08631; Recombinant Hck-YEEI plus Nef, Z-Lyte FRET kinase assay; inhibition, % at 20 µM;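 active = Hck-Nef kinase inhibition above about 50%, limit read from the data; inactive = inhibition below that limit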;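 also: 0% = DMSO with Hck plus Nef and 100% = Hck alone without Nef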
# CaV13 ICDI inh = Disruptors of the CACNA1D IQ motif to Ca2+-dependent inactivation inhibitor domain association, primary screening, Förster resonance energy transfer in intact living … | HEK cells, CFP/YFP FRET ICDI-IQ, plate reader, 10 min; percent FRET-ratio fall versus neutral wells | inhibition, % at 12.3 µM | 0.098% of 340,000 active;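 active = mean replicate inhibition of at least 30% and at least 1% of replicates passing that level; inconclusive = only one of the two criteria is met; inactive = neither criterion is met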;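 also: 0% = median of the neutral control wells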
# Runt-SMMHC FRET = inhibitors of human RUNX1 Runt domain binding to CBFb-SMMHC; AID 1434; inhibition, % at 20 µM; Q01196+Q13951; 0.74% of 220,000 active; Cerulean-Runt/Venus-CBFb-SMMHC FRET ratio 530/480, 1 h;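 active = mean inhibition across duplicate retests at 20 µM reaching about 50%, limit read from the data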;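 also: 0% = DMSO wells and 100% = wells with excess untagged CBFb-SMMHC; inhibitors lower the FRET ratio by blocking Runt binding to CBFb-SMMHC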
# RanGTP-Impb inh = disruptors of Ran-importin-beta complex formation – biochemical, FRET, CFP-Ran, YFP-importin-beta, homogeneous, primary screen; 1.1% of 300,000 active; AID 2216; cell-free CFP-Ran/YFP-importin-beta FRET ratio; inhibition, % (no concentration beside the values);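 active = more than half of the replicate wells show a fall in the fluorescence ratio signal beyond about 16%, limit read from the data, passing the limit was not always enough; inconclusive = exactly half of the replicate wells pass the set limit; inactive = fewer than half of replicates pass the limit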;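 also: 0% = DMSO wells and 100% = Ran loaded with GDP instead of GTP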
# Hck-Nef confirm = confirmation of Hck-Nef kinase inhibitors; calls only at 10 µM; AID 463188; 28% of 1,300 active; Recombinant Hck-YEEI:Nef, Z-Lyte FRET kinase assay; shares compounds with Hck Nef HTS;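 active = average inhibition of at least 50%, with Z-scores no higher than 3 in both the phospho-tyrosine peptide and fluorescence counterscreens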
# Active calls of the source: *; i = inactive; u = inconclusive; x = not tested or not shown; + = active, no number.
SMILES,Runt-CBFb FRET,Hck Nef HTS,CaV13 ICDI inh,Runt-SMMHC FRET,RanGTP-Impb inh,Hck-Nef confirm
COc1ccc(CCn2c(=S)[nH]c3cc(C(=O)NCc4ccco4)ccc3c2=O)cc1OC,1,75*,x,-3,-4,+
COc1ccc(S(=O)(=O)Nc2cc3c(cc2C(C)=O)OCO3)cc1,x,54*,-6,x,0,i
N=C1/C(=C/c2ccc(-c3cccc(C(=O)O)c3)o2)C(=O)N=C2SC=C(c3ccccc3)N12,-35,91*,-73,-97,-7,+
O=C(/C=C/c1c(F)cccc1Cl)N1CCOCC1,x,x,-2,x,2,x
CC(C)[C@H](CO)N(Cc1cccc(F)c1)c1nc(Nc2cccc(Cl)c2)c2ncn(C(C)C)c2n1,2,68*,-9,3,0,+
COc1ccc(C2CC(c3cccs3)=NN2c2ccc(C=O)cc2)cc1 (centres undefined),4,54*,-55,73*,-48,i
CCCCCC#CCC#CCC#CCC#CCCCC(=O)O,14,76*,x,8,0,x
O=c1[nH]c(=S)[nH]c(O)c1N=Nc1ccc(-c2ccccc2)cc1[N+](=O)[O-],-20,68*,x,-23,-18,i
COc1cc(/C=C2\SC(c3ccccc3)=NC2=O)cc(Cl)c1O,44,50*,1,69*,3,+
CCn1c(/C=C/c2c(C)[nH]c3ccccc23)nc2ccccc2c1=O,19,3,-5,59*,-26,x
CCOC(=O)c1cc(Br)c(=O)n2ccccc12,3,4,x,7,u,x
CC1CCC(NC(=O)C2CCN(C(=O)Nc3ccccc3)CC2)CC1 (centres undefined),x,x,-5,x,x,x
CC(C)Nc1ccc(Nc2ccnc3cc4ccccc4cc23)cc1,7,69*,0,8,2,+
COc1cc(OC)c(OC)cc1C#N,0,25,x,-1,1,x
CCOc1cc(/C=N/N=C2/NC(=O)C(CC(=O)O)S2)ccc1OCc1ccc(Cl)cc1Cl (centres undefined),5,54*,x,-16,1,i
CC(C)(C)CC(C)(C)c1ccc(OCC(=O)N/N=C/c2ccc(S(=O)(=O)O)o2)cc1,5,57*,-2,-5,1,+
Cc1ccc2nc3c(cc(C(=O)NCC4CCCO4)c(=N)n3CCCOC(C)C)c(=O)n2c1 (centres undefined),11,182*,5,41,x,i
CC[C@H](CO)Nc1nc(Nc2cccc(Cl)c2)c2ncn(C(C)C)c2n1,2,110*,-9,-2,-1,+
COc1cc(CC(=O)NCC2CCCCC2)cc(OC)c1OC,x,x,-19,x,5,x
Cc1ccc(-n2cccc2/C=C2\C(=N)N3N=C(c4ccco4)SC3=NC2=O)cc1,-21,70*,-2,-56,x,+
Nc1ccc2nc(-c3ccccc3)c(-c3ccccc3)nc2c1,x,x,-13,x,-14,x
CCCCNC(=O)C1c2ccccc2OCC(=O)N1Cc1cccnc1 (centres undefined),x,x,-1,x,x,x
CCCCNC(=O)C(=O)N/N=C/c1ccc(OCC(=O)Nc2cccc(OC)c2)c(OC)c1,0,71*,-6,-3,-2,+
O=C1/C(=C/c2ccco2)SC(=S)N1C1CCS(=O)(=O)C1 (centres undefined),30,20,-5,5,u,x
CC1CCC2(CC1)NC(=O)N(CC(=O)Nc1sc3c(c1C(N)=O)CCC3)C2=O (centres undefined),2,64*,-5,-5,2,+
SMILES,Runt-CBFb FRET,Hck Nef HTS,CaV13 ICDI inh,Runt-SMMHC FRET,RanGTP-Impb inh,Hck-Nef confirm
COc1c2ccoc2c(OC[C@@H](O)C(C)(C)OC)c2oc(=O)ccc12,30,3,8,84*,8,x
Cc1noc(C)c1C(=O)OCC(=O)Nc1ncc(C(F)(F)F)cc1Cl,x,x,-5,x,x,x
Cc1cc(NC(=O)CCl)n(-c2nc3ccccc3s2)n1,-5,59*,-3,0,0,x
Cc1cc(-n2c(=O)c(C#N)cc3c(=O)n4ccccc4nc32)no1,12,+,33*,65*,161*,x
Cc1cccc(NC(=O)Cn2c(O)c(N=NC(=O)c3ccccc3O)c3ccccc32)c1,-13,51*,-17,-31,3,+
O=C(c1ccco1)N(Cc1ccc2c(c1)OCO2)Cc1cc2cc3c(cc2[nH]c1=O)OCO3,10,126*,-2,-6,0,i
NS(=O)(=O)c1ccc(-c2ccc(/C=N/Nc3ccc(C(=O)O)cc3)o2)cc1,-17,-35,-9,80,8,x
Oc1oc(-c2ccccc2)nc1/C=N/c1nccs1,-2,1,-3,-7,-1,x
CCOC(=O)C1(Cc2cccc(OC)c2)CCN(Cc2ccc(C)s2)CC1,0,2,-5,1,3,x
CCCC(=O)Nc1nn(CC(C)C)c2nc3cc(C)ccc3cc12,x,x,-3,x,28*,x
CC1CN(C(=O)c2ccc(NS(=O)(=O)c3ccc(F)cc3)cc2)CC(C)O1 (centres undefined),x,x,-5,x,-3,x
COc1ccc(Cl)cc1NC(=O)CCNS(=O)(=O)c1cccc2nonc12,x,x,-6,x,-2,x
Cc1cc(C)c(OCC(=O)N(Cc2ccccc2)C2CCS(=O)(=O)C2)c(C)c1 (centres undefined),x,x,-2,x,0,x
CC(C)CC(=O)c1c[nH]c(C(=O)NCc2ccc(F)cc2)c1,x,x,-19,x,2,x
Cn1nc(NC(=O)CC(C)(C)CC(=O)O)c2ccccc21,0,13,-20,-5,-2,x
Cc1ccc(-c2nc3cccnc3o2)cc1NC(=O)COc1ccc(Cl)cc1C,0,62*,-5,-2,1,i
CC(C)NC(=O)C1(C)CSCC(=O)N1C1CCN(Cc2ccccc2)CC1 (centres undefined),x,x,-6,x,x,x
CN(Cc1ccc(Cl)cc1)C(=O)CNC(=O)C12CC3CC(CC(C3)C1)C2,x,x,-6,x,x,x
Cc1ccc(NC(=S)NCCc2ccccc2)nc1,-2,16,-18,21,u,x
COc1cccc(CN2C(=O)c3cccc(N)c3C2=O)c1,5,5,-6,73*,u,x
COC(=O)c1c(NC(=O)C2COc3ccccc3O2)sc2c1CCN(Cc1ccccc1)C2 (centres undefined),29,1,-3,50,69*,x
COc1ccc(NC(=O)c2cc(-c3ccccc3)nc3c2cnn3C(C)C)c(OC)c1,x,x,-4,x,x,x
CCS/C(N)=N/N=C/c1cc(C)ccc1O,0,51*,-5,1,4,i
CCN1CCCc2cc(CN(CCN3CCOCC3)C(=S)Nc3ccc(OC)c(OC)c3)ccc21,-4,52*,-1,-4,1,i
